Experimental data of several laboratories.
Effect on: metabolic stability
Host: human

| Compound | system | conditions | scaled CLint |
| --- | --- | --- | --- |
| Cc1cc([C@H]2C[C@H]3[C@@H](CF)SC(N)=N[C@@]3(c3ccc(F)cc3F)CO2)on1 | liver microsomes | – | < 8 mL/min/kg |
| Cc1nc2ccc(C(=O)N3CCC4(CC3)Cc3cnn(C(C)C)c3C(O)C4)cc2[nH]1 (centres unmarked) | liver microsomes | – | < 8 mL/min/kg |
| O=C(c1ccc(F)cc1)C1CCN(CCn2c(=O)[nH]c3ccccc3c2=O)CC1 | liver microsomes | – | 44.8 mL/min/kg |
| Cc1coc([C@H]2C[C@H]3[C@@H](C)SC(N)=N[C@@]3(c3ccc(F)cc3F)CO2)n1 | liver microsomes | – | < 8 mL/min/kg |
| O=C(Nc1ccc(N2C(=O)c3cccc(Cl)c3C2=O)c(Cl)c1)c1ncccc1Cl | liver microsomes | 1 µM, pH 7.4 | 17.2 mL/min/kg |
| Nc1nc(-c2ccc(NC(=O)Nc3ccc(-c4c[nH]c(N)n4)c(F)c3)cc2F)c[nH]1 | liver microsomes | 5 µM, pH 7.4 | < 20.8 mL/min/kg |
| CC(=O)Nc1cc(Nc2cc(NC3CC3)n3ncc(C#N)c3n2)ccc1N1CCC[C@H](O)C1 | hepatocytes | 1 µM, serum-free | 73 mL/min/kg |
| CC(C)(C)n1cc2c(n1)C(O)C(C)(C)C1(CCN(C(=O)c3ccc4[nH]ncc4c3)CC1)O2 (centres unmarked) | liver microsomes | – | 17 mL/min/kg |
| Cc1cc([C@H]2C[C@H]3CSC(N)=N[C@@]3(c3ccc(F)cc3F)CO2)on1 | liver microsomes | – | 55.2 mL/min/kg |
| O=C1c2ccc(OCc3cccc(F)c3)nc2CCN1c1ccc(F)cn1 | liver microsomes | – | 18 mL/min/kg |
| Cc1ccc(F)c2cc(C(=O)N[C@@H]3CCC[C@H](c4ccncc4)C3)[nH]c12 | hepatocytes | 0.5 µM, 2 h | 32.3 mL/min/kg |
| Cn1cc([C@H]2C[C@H]3CSC(N)=N[C@@]3(c3ccc(F)cc3F)CO2)cn1 | liver microsomes | – | 9.1 mL/min/kg |
| CC(F)(F)CN1Cc2cc(C(F)(F)F)ncc2C2=CN=C(NCc3c(F)ccc4c3CCO4)N3C=NC(C1=O)C23 (centres unmarked) | liver microsomes | 100 µM, 30 min | 9.9 mL/min/kg |
| Cc1coc([C@H]2C[C@H]3CSC(N)=N[C@@]3(c3ccc(F)cc3F)CO2)n1 | liver microsomes | – | 69.6 mL/min/kg |
| O=C1NCCc2nc(OCc3cccc(F)c3)ccc21 | liver microsomes | – | 25 mL/min/kg |
| Nc1nc(-c2ccc(NC(=O)c3ccc(Cl)c(Cl)c3)cc2F)c[nH]1 | liver microsomes | 5 µM, 1 h, pH 7.4 | 10.9 mL/min/kg |
| CC(C)N1Cc2cc(C(F)(F)F)ncc2C2=CN=C(NCc3c(F)ccc4c3CCO4)N3C=NC(C1=O)C23 (centres unmarked) | liver microsomes | 100 µM, 30 min | 5.65 mL/min/kg |
| Nc1nc(-c2cccc(NC(=O)Nc3cccc(-c4c[nH]c(N)n4)c3)c2)c[nH]1 | liver microsomes | 5 µM, pH 7.4 | < 20.8 mL/min/kg |
| O=C1c2ccc(COc3cccc(F)c3)nc2CCN1c1ccc(F)cc1 | liver microsomes | – | 8.8 mL/min/kg |
| Cc1ccc(F)c2cc(C(=O)N[C@@H]3CCC[C@H](N4CCN(C)C(=O)C4)C3)[nH]c12 | hepatocytes | 0.5 µM, 2 h | 23.7 mL/min/kg |
